We go through 17 compounds from ChEMBL document CHEMBL1149659 (Bioorg Med Chem Lett, 2007).

In brackets after ≈: the same amount, converted by molar mass. Activity calls are given as the source filed them. The calls are words filed in the database; no cut-off is given here.

In assay [1] the test system is 3T3-L1. The assay is described as follows: Inhibition of mouse 3T3-L1 cell differentiation at 2 uM.
Assay [2] has as its system 3T3-L1 (Mus musculus). The experiment in a line: Inhibition of [1-14C]sodium acetate uptake in mouse 3T3-L1 cells at 2 uM.
Assay [3] has as its target T1, Peroxisome proliferator-activated receptor gamma (Homo sapiens) (UniProt P37231).
T1 sequence (whole entry): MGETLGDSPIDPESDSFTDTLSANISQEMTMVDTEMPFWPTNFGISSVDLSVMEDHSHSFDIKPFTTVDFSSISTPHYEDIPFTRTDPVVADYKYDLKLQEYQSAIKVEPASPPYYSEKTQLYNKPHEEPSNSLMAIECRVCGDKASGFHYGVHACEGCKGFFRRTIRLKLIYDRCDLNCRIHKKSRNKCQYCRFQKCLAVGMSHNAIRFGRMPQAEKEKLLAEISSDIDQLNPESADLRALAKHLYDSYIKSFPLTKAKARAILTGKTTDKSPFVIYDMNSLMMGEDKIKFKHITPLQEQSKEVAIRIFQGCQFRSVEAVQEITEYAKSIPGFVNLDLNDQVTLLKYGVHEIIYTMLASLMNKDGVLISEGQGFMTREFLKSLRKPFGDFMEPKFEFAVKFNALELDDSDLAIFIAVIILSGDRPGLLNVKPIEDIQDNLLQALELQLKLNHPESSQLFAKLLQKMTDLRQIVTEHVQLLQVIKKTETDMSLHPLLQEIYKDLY
The experiment in a line: Antagonist activity at pioglitazone-stimulated PPARgamma transcriptional activity in U2OS cells at 1 uM. In kind it is functional, cell-based. In a few lines:
(§1)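 U2OS cells transfected with PPARγ expression plasmid, matching reporter plasmid and pCMV-β-galactosidase as internal control; reporter transcriptional activity measured with or without 1 μM pioglitazone stimulation; means of triplicate cultures.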

Assay [4] relates to 3T3-L1. The experiment in a line: Inhibition of mouse 3T3-L1 cell differentiation by oil-red O staining method. In kind it is functional. In a few lines: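 Insulin-induced differentiation of 3T3-L1 pre-adipocytes into adipocytes; reduction in oil-red O stained cells judged under a microscope to give minimal inhibitory concentration.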
Assay [5] addresses T2, Peroxisome proliferator-activated receptor gamma (Homo sapiens, UniProt P37231).
T2 sequence (P37231 whole entry): T1 sequence (whole entry)
The experiment in a line: Binding affinity to PPARgamma.

Assay [6] addresses T1, Peroxisome proliferator-activated receptor gamma (Homo sapiens). The experiment in a line: Activation of PPARgamma transcriptional activity in U20S cells at 0.01 to 1 uM. Format: functional, cell-based. The following applies: U2OS. In a few lines: as §1
The subject of assay [7] is 3T3-L1. The experiment in a line: Stimulation of mouse 3T3-L1 cells differentiation at 2 to 4 uM in presence of guanosine. In kind it is functional, cell-based. In a few lines:
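3T3-L1 cells with 50 μM guanosine added to suppress IMPDH-related effects; adipocyte differentiation stimulation examined at 2–4 μM.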

The subject of assay [8] is 3T3-L1. The assay is described as follows: Inhibition of mouse 3T3-L1 cell differentiation assessed as minimal effective concentration by oil-red O staining method.

Take `COC(=O)CC/C(C)=C/Cc1c(OC)c(C)c2c(c1OC)C(=O)OC2`: the outcome in assay [1] was inactive.

Turning to `COC(=O)CC/C(C)=C/Cc1c(O)c2c(c(C)c1OC(=O)c1ccncc1)COC2=O`, the outcome in assay [1] was inactive. For the same compound, the inhibition (commonly the percentage by which the read-out fell short of the control) in assay [2] is 3%. As to `COCCOCOc1c(C/C=C(\C)CCC(=O)OC)c(O)c(C)c2c1C(=O)OC2`, the result in assay [1] was inactive. This compound also returned an inhibition in assay [2] of 10%.

For the compound `COc1c(C)c2c(c(OC(C)=O)c1C/C=C(\C)CCC(=O)O)C(=O)OC2`, the result in assay [3] and in assay [1] was Active. In addition, the inhibition in assay [2] came to 86%. `C/C=C/C1=CC(=O)[C@@H](O)[C@@H]1O` [TERREIN]: inhibition of growth in assay [4] (MIC) required 81 µM (≈ 12.5 µg/mL).

Regarding `COC(=O)CC/C(C)=C/Cc1c(O)c(C)c2c(c1OS(=O)(=O)c1ccc(C)cc1)C(=O)OC2`, the result in assay [1] was inactive.

For the compound `COc1c(C)c2c(c(OC)c1C/C=C(\C)CCC(=O)O)C(=O)OC2`, the outcome in assay [1] was inactive. On the same count and under the same terms, then `COC(=O)CC/C(C)=C/Cc1c(O)c2c(c(C)c1OC(=O)c1cccnc1)COC2=O`, with “inactive”; and `COCCOCOc1c(C/C=C(\C)CCC(=O)OC)c(OC(=O)c2cccnc2)c(C)c2c1C(=O)OC2`, with “inactive”; and `C/C(=C\Cc1c(O)c(C)c2c(c1O)C(=O)OC2)CCC(=O)O`, with “inactive”. Consider `CCOC(=O)COc1c(C)c2c(c(OCOCCOC)c1C/C=C(\C)CCC(=O)OC)C(=O)OC2`, for which, in assay [1], the result was inactive. `CCOC(=O)COc1c(C)c2c(c(O)c1C/C=C(\C)CCC(=O)OC)C(=O)OC2`: in assay [1], the outcome was inactive. For the same compound, in assay [2], the inhibition is 0%. For the compound `COC(=O)CC/C(C)=C/Cc1c(O)c2c(c(C)c1OC)COC2=O`, the result in assay [3] and in assay [1] was Active.

Consider `COc1c(C)c2c(c(O)c1C/C=C(\C)CCC(=O)O)C(=O)OC2` [MYCOPHENOLIC ACID], for which the result in assay [3], in assay [6], in assay [7] and in assay [1] was Active. The Kd (commonly the equilibrium constant for the complex coming apart) in assay [5] was found to be 110 µM. Further, the Activity in assay [8] stood at 0.2 µM. Turning to `COC(=O)CC/C(C)=C/Cc1c(O)c(C)c2c(c1O)C(=O)OC2`, the outcome in assay [1] was inactive. Take `COCCOCOc1c(C/C=C(\C)CCC(=O)OC)c(OC(=O)c2ccncc2)c(C)c2c1C(=O)OC2`: the outcome in assay [1] was inactive. `COC(=O)CC/C(C)=C/Cc1c(OC)c(C)c2c(c1OS(=O)(=O)c1ccc(C)cc1)C(=O)OC2`: in assay [1], the outcome was inactive.
